From ChEMBL document CHEMBL4706553, “Discovery of potent small molecule PROTACs targeting mutant EGFR” (Eur J Med Chem, 2020)
Calls of active or inactive are those of the source.

Tests used:
HCC827 = assay: Antiproliferative activity against human HCC827 cells expressing EGFR del19 mutant assessed as cell growth inhibition measured after 72 hrs by MTT assay; format: functional, cell-based; details: HCC827, 72 h
Summary of the method: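 HCC827 cells were kept in RPMI-1640 with 10% heat-inactivated FBS, 1% sodium pyruvate, 1% glutamine and 1% penicillin-streptomycin at 37 °C and 5% CO₂, seeded at 3000–8000/well and rested 24 h. Compounds were applied as a concentration series for 72 h. MTT (5 mg/mL stock in PBS) was given for 4 h, then medium was removed and DMSO added. IC50 came from nonlinear regression (log inhibitor vs response).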

NCI-H1975 = assay: Antiproliferative activity against human H1975 cells expressing EGFR L858R/T790M mutant assessed as cell growth inhibition measured after 72 hrs by MTT assay; format: functional, cell-based; details: NCI-H1975, 72 h
Summary of the method: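 MTT assay on H1975 cells grown in RPMI-1640 with 10% heat-inactivated FBS and 1% penicillin-streptomycin at 37 °C and 5% CO₂. Cells were seeded at 3000–8000 per well and left 24 h, then exposed to a concentration series for 72 h. MTT (5 mg/mL stock in PBS) was added for 4 h, supernatant removed and formazan dissolved in DMSO. IC50 was fitted by nonlinear regression (log inhibitor vs response).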

HepG2 = assay: Antiproliferative activity against human HepG2 cells expressing VEGFR2 assessed as cell growth inhibition measured after 72 hrs by MTT assay; format: functional, cell-based; details: HepG2, 72 h
Summary of the method: (§1)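 Cells were seeded at 3000–8000/well and allowed 24 h, then exposed to serial compound concentrations for 72 h. MTT (5 mg/mL stock in PBS) was added for 4 h, supernatant removed and DMSO added. IC50, defined as 50% growth inhibition, was derived by nonlinear regression (log inhibitor vs response).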

[1] = system: von Hippel-Lindau disease tumor suppressor/Epidermal growth factor receptor (Homo sapiens), P00533+P40337 [UNDEFINED MUTATION]; assay: Protac activity at VHL/EGFR del19 mutant in human HCC827 cells assessed as induction of EGFR degradation at 33 to 333 nM measured after 24 hrs by Western blot analysis; format: cell-based; details: dose 33-333 nM
Summary of the method: (§2)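 HCC827 cells seeded at 0.5–1 × 10⁶ per well, grown 24 h, then treated at the stated concentrations for 24 h. EGFR^del19 level by Western blot with anti-EGFR antibody and β-actin loading control.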

[2] = biological target: von Hippel-Lindau disease tumor suppressor/Epidermal growth factor receptor (Homo sapiens, UniProt P00533+P40337); assay: Protac activity at VHL/EGFR del19 mutant in human HCC827 cells assessed as induction of EGFR degradation measured after 24 hrs by Western blot analysis; format: cell-based; summary of the method: as §2
A-431 = assay: Antiproliferative activity against human A431 cells expressing wild type EGFR assessed as cell growth inhibition measured after 72 hrs by MTT assay; format: functional, cell-based; details: A-431, 72 h; summary of the method: as §1
[3] = system: Protein cereblon/Epidermal growth factor receptor (Homo sapiens), P00533+Q96SW2 [UNDEFINED MUTATION]; assay: Protac activity at CRBN/EGFR del19 mutant in human HCC827 cells assessed as induction of EGFR degradation at 333 nM measured after 24 hrs by Western blot analysis; format: cell-based; summary of the method: as §2
[4] = system: Protein cereblon/Epidermal growth factor receptor (Homo sapiens), P00533+Q96SW2 [UNDEFINED MUTATION]; assay: Protac activity at CRBN/EGFR del19 mutant in human HCC827 cells assessed as induction of EGFR degradation at 33 nM incubated for 24 hrs measured following compound wash-out for 24 to 48 hrs by Western blot analysis; format: cell-based
Summary of the method: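 HCC827 cells (RPMI-1640, 10% heat-inactivated FBS, 1% sodium pyruvate, 1% glutamine, 37 °C, 5% CO₂) treated at 33 nM for 24 h. Medium then replaced with compound-free medium, and protein harvested at the stated times. EGFR read by Western blot; n = 2.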

[5] = system: Protein cereblon/Epidermal growth factor receptor (Homo sapiens), P00533+Q96SW2 [UNDEFINED MUTATION]; assay: Protac activity at CRBN/EGFR del19 mutant in human HCC827 cells assessed as induction of EGFR degradation at 33 nM measured after 24 hrs by Western blot analysis; format: cell-based; summary of the method: as §2
[6] = system: Protein cereblon/Epidermal growth factor receptor (Homo sapiens), P00533+Q96SW2 [UNDEFINED MUTATION]; assay: Protac activity at CRBN/EGFR del19 mutant in human HCC827 cells assessed as induction of EGFR degradation at 33 nM by Western blot analysis; format: cell-based; details: time 12-72 hrs, TDE = time-dependent effect
Summary of the method: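 Time course in HCC827 cells at 33 nM, with protein harvested at each stated time point. EGFR^del19 detected by Western blot.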

[7] = system: Protein cereblon/Epidermal growth factor receptor (Homo sapiens), P00533+Q96SW2 [UNDEFINED MUTATION]; assay: Protac activity at CRBN/EGFR del19 mutant in human HCC827 cells assessed as maximal induction of EGFR degradation at 33 nM measured after 48 hrs by Western blot analysis; format: cell-based
Summary of the method: (§3)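 HCC827 cells seeded at 0.5–1 × 10⁶ per well, then treated at the stated concentrations for 48 h. EGFR by Western blot; n = 3. DC₅₀ (concentration giving 50% EGFR loss) by nonlinear regression, log(inhibitor) vs response.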

[8] = biological target: T1, Protein cereblon/Epidermal growth factor receptor (Homo sapiens, UniProt P00533+Q96SW2); assay: Protac activity at CRBN/EGFR del19 mutant in human HCC827 cells assessed as induction of EGFR degradation measured after 48 hrs by Western blot analysis; format: cell-based; summary of the method: as §3
[9] = biological target: T1, Protein cereblon/Epidermal growth factor receptor; assay: Protac activity at CRBN/EGFR in human A431 cells assessed as induction of degradation of EGFR at 0.1 to 3.3 uM incubated for 48 hrs by Western blot analysis; format: cell-based; details: A-431, dose 0.1-3.3 µM
[10] = system: Protein cereblon/Epidermal growth factor receptor (Homo sapiens), P00533+Q96SW2 [UNDEFINED MUTATION]; assay: Protac activity at CRBN/EGFR del19 mutant in human HCC827 cells assessed as induction of EGFR degradation at 0.033 uM pretreated with ubiquitination inhibitor, MLN4924 for 2 hrs followed by incubation with compound for 24 hrs by Western blot analysis; format: cell-based
[11] = system: Protein cereblon/Epidermal growth factor receptor (Homo sapiens), P00533+Q96SW2 [UNDEFINED MUTATION]; assay: Protac activity at CRBN/EGFR del19 mutant in human HCC827 cells assessed as induction of EGFR degradation at 0.033 uM pretreated with EGFR inhibitor, F for 2 hrs followed by incubation with compound for 24 hrs by Western blot analysis; format: cell-based
[12] = system: Protein cereblon/Epidermal growth factor receptor (Homo sapiens), P00533+Q96SW2 [UNDEFINED MUTATION]; assay: Protac activity at CRBN/EGFR del19 mutant in human HCC827 cells assessed as induction of EGFR degradation at 0.033 uM pretreated with CRBN ligand, lenalidomide for 2 hrs followed by incubation with compound for 24 hrs by Western blot analysis; format: cell-based
[13] = system: Protein cereblon/Epidermal growth factor receptor (Homo sapiens), P00533+Q96SW2 [UNDEFINED MUTATION]; assay: Protac activity at CRBN/EGFR del19 mutant in human HCC827 cells assessed as induction of EGFR degradation at 0.033 uM pretreated with proteasome inhibitor, MG132 for 2 hrs followed by incubation with compound for 24 hrs by Western blot analysis; format: cell-based
[14] = system: Protein cereblon/Epidermal growth factor receptor (Homo sapiens), P00533+Q96SW2 [UNDEFINED MUTATION]; assay: Protac activity at CRBN/EGFR del19 mutant in human HCC827 cells assessed as induction of EGFR degradation at 0.033 uM pretreated with autophagy inhibitor, chloroquine for 2 hrs followed by incubation with compound for 24 hrs by Western blot analysis; format: cell-based
[15] = system: von Hippel-Lindau disease tumor suppressor/Epidermal growth factor receptor (Homo sapiens), P00533+P40337 [UNDEFINED MUTATION]; assay: Protac activity at VHL/EGFR del19 mutant in human HCC827 cells assessed as induction of EGFR degradation at 1 to 33 nM incubated for 24 hrs by Western blot analysis; format: cell-based; details: dose 1-33 nM; summary of the method: as §2
[16] = system: von Hippel-Lindau disease tumor suppressor/Epidermal growth factor receptor (Homo sapiens), P00533+P40337 [L858R,T790M]; assay: Protac activity at VHL/EGFR L858R/T790M mutant in human H1975 cells assessed as induction of degradation of EGFR at 0.33 to 1 uM incubated for 24 hrs by Western blot analysis; format: cell-based; details: NCI-H1975, dose 0.33-1 µM
Summary of the method: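 H1975 cells, after 24 h seeding, treated at the stated concentrations for 24 h. EGFR by Western blot with β-actin loading control.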

Compound | IC50 (HCC827) | IC50 (NCI-H1975) | IC50 (HepG2) | Activity [1] | IC50 (A-431) | Activity [3] | Activity [5] | further results
Cc1ncsc1-c1ccc(CNC(=O)[C@@H]2C[C@@H](O)CN2C(=O)[C@@H](NCCOCCOCCN2CCN(c3ccc(Nc4ncc5nc(Nc6ccccc6)n(C6CCCC6)c5n4)cc3)CC2)C(C)(C)C)cc1 | 0.0535 µM | 1.1 µM | > 5 µM | inactive |  |  |  | 
COc1cc2ncnc(Nc3ccc(F)c(Cl)c3)c2cc1OCCCCCOCCOCCC(=O)N[C@H](C(=O)N1C[C@H](O)C[C@H]1C(=O)NCc1ccc(-c2scnc2C)cc1)C(C)(C)C |  |  |  |  |  |  |  | DC50 [2]: 0.0117 µM
CN(CCOCCOCCOCCN1CCN(c2ccc(Nc3ncc4nc(Nc5ccccc5)n(C5CCCC5)c4n3)cc2)CC1)CC(=O)Nc1cccc2c1CN(C1CCC(=O)NC1=O)C2=O (stereo not given) | 0.002 µM | 3.18 µM | > 5 µM |  | 1.86 µM | inactive | Active | Activity [4]: inactive; Activity [6]: Tde; Emax [7]: 82%; DC50 [8]: 0.00191 µM; Activity [9]: inactive; Activity [10]: inactive; Activity [11]: inactive; Activity [12]: inactive; Activity [13]: Active; Activity [14]: inactive
Cc1ncsc1-c1ccc(CNC(=O)[C@@H]2C[C@@H](O)CN2C(=O)[C@@H](NCCOCCOCCOCCN2CCN(c3ccc(Nc4ncc5nc(Nc6ccccc6)n(C6CCCC6)c5n4)cc3)CC2)C(C)(C)C)cc1 | 0.0544 µM | 2.1 µM | > 5 µM | inactive |  |  |  | 
Cc1ncsc1-c1ccc(CNC(=O)[C@@H]2C[C@H](O)CN2C(=O)[C@@H](NC(=O)CCCCCCN2CCN(c3ccc(Nc4ncc5nc(Nc6ccccc6)n(C6CCCC6)c5n4)cc3)CC2)C(C)(C)C)cc1 | 0.0158 µM | > 10 µM |  |  |  |  |  | Activity [15]: inactive; Activity [16]: inactive
O=C1CCC(N2Cc3c(NC(=O)CCCCCCN4CCN(c5ccc(Nc6ncc7nc(Nc8ccccc8)n(C8CCCC8)c7n6)cc5)CC4)cccc3C2=O)C(=O)N1 (stereo not given) | 0.00141 µM | 9.3 µM | > 5 µM |  | 0.22 µM | inactive | Active | 
